Assay results: ChEMBL document CHEMBL4513216, “Probing the Open Global Health Chemical Diversity Library for Multistage-Active Starting Points for Next-Generation Antimalarials” (ACS Infect Dis, 2020)

test: Toxicity liver stage against HepG2, at 10uM; format: cell-based; set-up: test concentration 10 uM, cell line HepG2-A16-CD81EGFP; settings: human, HepG2-A16-CD81EGFP cells; read-out: INHIBITION
How it was run: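 Uninfected HepG2-A16-CD81EGFP cells, 3 × 10^3 per well, 1536-well, plated on prespotted compound at 10 μM final, parasite-free screening media added to match infected plates; puromycin 10 μM positive, DMSO 0.5% negative; run in parallel with 48 h PbLuc assay at 37 °C, 5% CO2; viability by CellTiter-Glo luminescence, normalized to controls.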

| Structure (SMILES) | cytotoxicity at 10 µM [%] |
| --- | --- |
| CCc1ncc(C(=O)c2ccc(OC)cc2)n1C | 14.5 |
| O=C(CCn1cccn1)NCCOc1cccc(Cl)c1 | -2.48 |
| CNC(=O)NC(=O)CSc1ccc2c(c1)CCC2 | 19.6 |
| c1cc(-c2c[nH]c([C@@H]3COCCN3Cc3ncc[nH]3)n2)ccn1 | 4.99 |
| COCCNC(=O)c1ccc2c(=O)n3c(nc2c1)CCCC3 | 10 |
| O=C1CSC(c2ccc(Cl)cc2Cl)c2c(n(C3CCOCC3)[nH]c2=O)N1 (stereo not given) | -7.92 |
| CCCNC(=O)Cn1c(-n2nc(C)cc2C)nc(CCC)cc1=O | 8.94 |
| N#Cc1cccnc1OC1CCN(S(=O)(=O)c2c(F)cccc2F)CC1 | 5.45 |
| CN(C)C(=O)CN1CCC2(CCN(C(=O)N3CCCC3)CC2)C1=O | 2.7 |
| NC(=O)N1CCC2(CC1)CC(=O)N(CC1CCCO1)c1ccccc12 (stereo not given) | 5.56 |
| CS(=O)(=O)CC(=O)NCC1OCCc2cn(CC3CC3)nc21 (stereo not given) | 3.45 |
| COCCC(=O)N1CCCC2(CCC(=O)N2CCOC)CC1 (stereo not given) | 2.52 |
| CCOc1ccc(NC(C)=O)cc1S(=O)(=O)Nc1cc(C)on1 | -4.13 |
| CCOc1ccc(N2CCCN=C2NC(=O)c2cccc(OC)c2)cc1 | 5.2 |
| CCn1cc(CNC(=O)CCn2ncc3c(Cl)cccc32)cn1 | 10.9 |
| Cc1nn(C)c2c(NC3CCCC3)nc(C3CC3)nc12 | -0.801 |
| CCN(CC)C(=O)c1nnsc1-c1ccc(C)cc1 | 3.14 |
| Cc1nn(C)c(C)c1S(=O)(=O)N(C)Cc1nn(C)c(Cl)c1Cl | -3.78 |
| CS(=O)(=O)N1CC2(CCCN(CC3CC3)C2)Cc2ccccc21 (stereo not given) | 2.85 |
| COCc1ccc(CNc2cnn(C(C)(C)C)c(=O)c2Cl)cc1 | 60.9 |
| O=C1OCCN1CCSc1nnnn1C1CCOCC1 | -48.4 |
| Cc1n[nH]cc1CNC(=O)CCCc1cccs1 | -52.3 |

| Structure (SMILES) | cytotoxicity at 10 µM [%] |
| --- | --- |
| OCCOc1cc(F)ccc1NCc1cccc(F)c1F | -6.14 |
| O=C1CC[C@H](C(=O)N(CCc2ccccc2)C2CCOC2)N1 (stereo not given in full) | 1.15 |
| N#CC1(C(=O)N2CCOC(c3ccc(F)cc3)C2)CCCC1 (stereo not given) | -3.3 |
| CN(Cc1nnc2ccccn12)C(=O)CCC1CCCC1 | -2.94 |
| CN(Cc1ccsc1)C(=O)CNC(=O)N1CCc2ccccc2C1 | -2.9 |
| CNC(=O)Cc1ccccc1NC(=O)N[C@H]1c2ccccc2C[C@H]1O | -36.1 |
| CCC(CNC(=O)Cc1cc(C)on1)Oc1cccc(F)c1 (stereo not given) | -48.2 |
| N#Cc1ncn(CCS(=O)(=O)c2ccc(Cl)cc2)n1 | -6.74 |
| O=C(CCc1ccsc1)Nc1ccnn1C1CCS(=O)(=O)C1 (stereo not given) | 9.01 |
| COCCOCCC(=O)N1CCC(c2ccccc2C)C1 (stereo not given) | -9.46 |
| CCSCCC(C)N(C)C(=O)c1cc(C)no1 (stereo not given) | -9.99 |
| CNS(=O)(=O)c1cccc(C(C)NCc2ccco2)c1 (stereo not given) | 4.61 |
| Nc1ccnc(CNc2cc(F)ccc2OCC2CCCO2)n1 (stereo not given) | 17.4 |
| NS(=O)(=O)N1CCc2ccc(NC(=O)Cc3ccccc3F)cc21 | 1.17 |
| OC1CCCN(Cc2ccc(F)c3cccnc23)C1 (stereo not given) | 4.75 |
| Cc1nc(N2CCCC(N3CCCC3)C2)c2cnn(C)c2n1 (stereo not given) | -4.07 |
| Cc1nn(C)c(C)c1NC(=O)Nc1cccnc1N1CCCC1 | 7.31 |
| CC(C)CCNC(=O)c1ccc(Cl)c(NS(C)(=O)=O)c1 | 2.2 |
| CN(C)C(=O)c1cccc(C[S+]([O-])CC(=O)NC2CCCC2)c1 (stereo not given) | 5.79 |
| CC(=O)N1CCCc2ccc(S(=O)(=O)N3CCCCC3C)cc21 (stereo not given) | -15.1 |
| Cc1cc(CCC(=O)NCc2ncc[nH]2)ccc1Br | -18.1 |
| CC(C)c1nsc(N2CCC(OCCN3CCOCC3)CC2)n1 | -14.2 |

| Structure (SMILES) | cytotoxicity at 10 µM [%] |
| --- | --- |
| Cc1ccnc(NC(=O)C2CCN(CCCc3cn[nH]c3)CC2)c1 | -49 |
| CCNC(=O)N(C)Cc1ccc(SC)c(OC)c1 | -13.1 |
| CN(C)C(=O)[C@H]1CCS(=O)(=O)[C@@H]2CN(c3ncc(F)cn3)C[C@H]12 | -100 |
| O=S(=O)(C1CC1)N1CCC2(CN(c3ncccn3)C2)C1 | -98.4 |
| Cc1ccc(CN2Cc3cnn(C)c3C(COCC3CC3)C2)o1 (stereo not given) | -78.5 |
| O=C1[C@@H]2CCN(Cc3ccoc3)C[C@@H]2OCCN1c1cccnc1 | -74.6 |
| Fc1cccc(-c2nnn3c2COC(CNc2ncccn2)C3)c1 (stereo not given) | -65.3 |
| OC[C@H]1CCCN1c1nccc(-c2c[nH]nc2C2CCCCC2)n1 | -2.5 |
| Cc1ccc(OCCN(C)Cc2nccn2C)c(C)c1 | 5.51 |
| O=C1NCCN(C(=O)c2cn3ccsc3n2)C1Cc1ccccc1 (stereo not given) | -9.51 |
| COc1ccc(-c2nccn2CCN2CCCCC2)c(OC)c1OC | 4.74 |
| CC(C)CN(Cc1ccccn1)Cc1ccccc1OCC(=O)O | -12.7 |
| CCc1nc(C)c(-c2nccn2CC2CC(=O)N(CC)C2)[nH]1 (stereo not given) | 0.361 |
| CCc1cc(C(=O)N[C@H]2CN(CCS(C)(=O)=O)C[C@@H]2C2CC2)[nH]n1 | 3.91 |
| CC(C)c1cc(N[C@H](C(N)=O)C(C)C)n2nccc2n1 | -1.56 |
| O=C1O[C@@H]2CN(Cc3cc4ccccc4o3)C[C@@H]2N1Cc1ccccn1 | 5.16 |
| Cc1cnccc1CN(C)C(=O)c1ccc(Cn2cnnn2)cc1 | 8.15 |
| COc1cc(C)c(-c2ccc(F)c3c2OC(CN)C3)cc1C (stereo not given) | 20.3 |
| Cc1ccccc1C(CNC(=O)CSc1nnc(N)s1)N(C)C (stereo not given) | 12 |
| C[C@@H]1CN(C(=O)CCN2CCOCC2)CC[C@]1(C)O | -0.51 |
| CSCC[C@H](NC(C)=O)C(=O)N(C)Cc1ccc(-n2cccn2)cc1 | -122 |
| CN(Cc1csc(-c2cccs2)n1)C(=O)CN1CCOC1=O | -0.811 |

| Structure (SMILES) | cytotoxicity at 10 µM [%] |
| --- | --- |
| COc1ccc(C(=O)N2CC[C@](C)(O)[C@H](C)C2)cc1N1CCOCC1 | 14.9 |
| Cn1ncc2c(N[C@@H]3CS(=O)(=O)C[C@H]3O)nc(C(C)(C)C)nc21 | -1.32 |
| CNC(=O)[C@@H]1C[C@@H](NC(=O)CSc2ccccc2)CN1C1CCOCC1 | 2.14 |
| O=C1CC(NS(=O)(=O)NCc2ccccc2)CN1c1ccccc1Cl (stereo not given) | -5.68 |
| COC(=O)c1ccc(N2CCN(C(=O)c3ccn(C)c(=O)c3)CC2)cc1 | 2.7 |
| CCc1cc(N[C@@H](CO)C(N)=O)n2nc(C)c(C)c2n1 | -13.4 |
| COCc1ncc(CN2CCC3(CCC(=O)N(CC(C)O)C3)CC2)cn1 (stereo not given) | -123 |
| CCC[C@@H]1CN(Cc2cc3c(cc2OC)OCCO3)C[C@H]1C(=O)O | -9.47 |
| Cc1cnc(NC(C)Cc2cccnc2)nc1N(C)C (stereo not given) | -4.03 |
| C[C@@H]1CN(CC(C)(C)N2CCOCC2)C[C@@]1(O)C1CC1 | 2.93 |
| Cc1ccc(CCN[C@@H]2c3ccccc3C3(CCNCC3)[C@H]2O)s1 | -2.72 |
| CC(=O)NCc1nnc2n1CCN(c1nc(C)nc3sccc13)CC2 | 15.5 |
| c1cc(-c2cnccn2)cc(-c2ccn(CCN3CCCC3)n2)c1 | -11.5 |
| Clc1ccccc1C1(c2ccnc(-c3ccncc3)n2)CCNCC1 | -8.16 |
| CN1CC(c2ccccc2)CC12CCN(C(=O)c1c(Cl)cnn1C)CC2 (stereo not given) | -17 |
| c1ccc2nc(CN3CCCC3c3noc(C4CC4)n3)ccc2c1 (stereo not given) | -5.48 |
| Cc1ccc(C(=O)N2CCCC(c3cc(C(F)(F)F)[nH]n3)C2)o1 (stereo not given) | 5.77 |
| COc1ccc(C2CCCN2C(=O)NCCCn2ccnc2)cc1 (stereo not given) | -13.4 |
| CC(C)Oc1ncccc1CNC(=O)N1CCC1 | -7.6 |
| CCc1noc(CN2CCN(C(=O)C3CC3)CC2)n1 | -1.88 |
| Cc1ccc(C(=O)N2CCN(Cc3ccc(C#N)cc3)CC2)n1C | -9.65 |
| Cc1ccc(-c2nc(CN3CCn4c(nnc4C4CC4)C3)co2)c(C)c1 | -24.7 |

| Structure (SMILES) | cytotoxicity at 10 µM [%] |
| --- | --- |
| O=C(c1ccc2nncn2c1)N1CCCCC1Cn1cccn1 (stereo not given) | -3.11 |
| OCCn1cc(CN2CCN(CCOCC(F)(F)F)CC2)cn1 | -10.7 |
| COCCCN1CCCN(C(C)c2nc(C3CC3)no2)CC1 (stereo not given) | -8.77 |
| CC(C)c1ccc(O)c(C(=O)N2CCN(Cc3cscn3)CC2)c1 | -3.24 |
| Cc1cc(C)c(OCC(=O)NS(=O)(=O)c2c(C)noc2C)c(C)c1 | -6.64 |
| Cc1nc(C2CCCN2CCCS(=O)(=O)N(C)C)no1 (stereo not given) | -4.69 |
| c1ccc(-n2ccnc2)c(CNCC2CNc3ccnn3C2)c1 (stereo not given) | -8.11 |
| O=C(NCCc1coc(-c2ccc(F)cc2)n1)NC1CCC(O)CC1 (stereo not given) | 7.96 |
| Cc1ccc(C(=O)N2CCCC(NC(=O)C(C)C)C2)c(O)c1 (stereo not given) | -7.84 |
| Cc1sc2c(C3CCNCC3)nc(Nc3cccc(F)c3)n2c1C | -0.775 |
| Fc1ccc(OCCCNC2=NCCN2)cc1 | 5.08 |
| CCCOc1ccccc1CN[C@@H]1CCC[C@H]1Cc1cc(C)no1 | -6.86 |
| Cc1cc2c(=O)n3c(nc2s1)CCN(Cc1[nH]cnc1C)CC3 | -9.9 |
| CN1CCN(C2COC3(CCN(Cc4ccc(F)cc4)CC3)C2)CC1 (stereo not given) | -97.4 |
| CC1c2ncc(Cn3cccn3)n2CCN1Cc1ccc(F)cc1 (stereo not given) | -107 |
| CCN1CCOCC12CCN(c1nccs1)CC2 | -107 |
| CCO[C@@H]1CC[C@H]2[C@H]1OCCN2CC1CCC1 | 11.2 |
| CN1CCO[C@H]2CN(C(=O)c3ccoc3)C[C@H]21 | -80.6 |
| COCCN1CCC2(CC1)CC(NC(=O)CN(C)C)c1ccccc1O2 (stereo not given) | 0.169 |
| O=C(NC1CCCC1)[C@@H]1C[C@@H]2CCN(Cc3ccoc3)C[C@H]2O1 | -110 |
| COCCN1C(=O)C[C@H]2[C@H]1CCN2Cc1ccccc1 | -71.5 |
| O=C(NCCc1cccs1)[C@]12COC[C@H]1CN(Cc1ccncc1)C2 | -114 |
